Results from different studies.
Each line is one published result; the experiments were not run side by side. pEC50, pIC50: −log10 of the molar value. In brackets after ≈: the same amount, converted by molar mass.

`Cc1ccc(COc2cccc(C3Oc4ccccc4C=C3[N+](=O)[O-])c2)cc1` (stereo not drawn) has an IC50 of 162 µg/mL (Leishmania tropica; parasite growth; THP-1; 72 h, intracellular, amastigote).
`COc1ccc(N=Nc2c(N)nn3c(-c4ccc(Cl)cc4Cl)cc(-c4ccc(OCc5ccccc5)cc4)nc23)cc1` gave an MIC of 125 µg/mL (≈ 210 µM) (Saccharomyces cerevisiae; microbial growth, broth dilution; ATCC9763).
With `O=[N+]([O-])C1=Cc2ccccc2OC1c1cccc(Cl)c1` (stereo not drawn) the IC50 was 151 µg/mL (Leishmania tropica; parasite growth; THP-1; 72 h, intracellular, amastigote).
The MIC of `COc1ccc(N=Nc2c(N)nn3c(-c4ccco4)cc(-c4ccc(OCc5ccccc5)cc4)nc23)cc1` is reported as 62.5 µg/mL (≈ 121 µM) (Saccharomyces cerevisiae; microbial growth, broth dilution; ATCC9763).
With `CCOC(=O)C1=C(CN2CCCC2C(=O)Nc2ccc(B3OC(C)(C)C(C)(C)O3)cc2)NC(c2nccs2)=NC1c1ccc(F)cc1Br` (stereo not drawn) the pEC50 was 6.43 (Hepatitis B virus; viral replication, inhibitor, qPCR; HepDES19; 72 h).
The pIC50 of `CNC(=S)NN=Cc1ccc(OC)cc1` is reported as 4.64 (Leishmania tropica; parasite growth; J774.A1; 72 h, intracellular, amastigote).
`COc1ccc(N=Nc2c(N)nn3c(-c4ccc(C)cc4)cc(-c4ccc(OCc5ccccc5)cc4)nc23)cc1` has an MFC of 125 µg/mL (≈ 231 µM) (Saccharomyces cerevisiae; microbial killing, broth dilution; ATCC9763).
`CCOC(=O)C1=C(CN2CCC(C(=O)Nc3ccccc3B3OC(C)(C)C(C)(C)O3)C2)NC(c2nccs2)=NC1c1ccc(F)cc1Br` (stereo not drawn) has a pEC50 of 5.50 (Hepatitis B virus; viral replication, inhibitor, qPCR; HepDES19; 72 h).
For `O=[N+]([O-])C1=Cc2ccccc2OC1c1ccc(OCc2ccc(F)cc2)cc1` (stereo not drawn), the IC50 was 181 µg/mL (Leishmania tropica; parasite growth; THP-1; 72 h, intracellular, amastigote).
`C[C@@H]1[C@H](O)[C@@H](C)/C=C/C=C/C=C/C=C/C=C/C=C/C=C/[C@H](O[C@@H]2O[C@H](C)[C@@H](O)[C@H](N)[C@@H]2O)C[C@@H]2O[C@](O)(C[C@@H](O)C[C@@H](O)[C@H](O)CC[C@@H](O)C[C@@H](O)CC(=O)O[C@H]1C)C[C@H](O)[C@H]2C(=O)O` gave a pIC50 of 4.75 (Leishmania tropica; parasite growth, MTT; 72 h, promastigote).
`CCCCN1CN(CC(=O)O)CSC1=S` gave a pIC50 of 4.03 (Leishmania tropica; parasite growth, MTT; 48 h, promastigote).
`O=[N+]([O-])C1=Cc2ccccc2OC1c1ccc(Cl)cc1` (stereo not drawn) has an IC50 of 155 µg/mL (Leishmania tropica; parasite growth; THP-1; 72 h, intracellular, amastigote).
The pEC50 of `CCOC(=O)C1=C(CN2CCC[C@@H]2C(=O)Nc2ccc(B(O)O)cc2)NC(c2nccs2)=N[C@@H]1c1ccc(F)cc1Br` is reported as 5.41 (Hepatitis B virus; viral replication, inhibitor, qPCR; HepDES19; 72 h).
For `CNC(=S)NN=Cc1ccc(C)cc1`, the pIC50 was 3.35 (Leishmania tropica; parasite growth; J774.A1; 72 h, intracellular, amastigote).
For `CCOC(=O)C1=C(CN2CCC(C(=O)Nc3ccccc3B(O)O)C2)NC(c2nccs2)=NC1c1ccc(F)cc1Br` (stereo not drawn), the pEC50 was 5.71 (Hepatitis B virus; viral replication, inhibitor, qPCR; HepDES19; 72 h).
`CNC(=S)NN=Cc1ccc(Br)cc1` has a pIC50 of 4.03 (Leishmania tropica; parasite growth, MTT; 72 h, promastigote).
`Cc1ccc(C2Oc3ccccc3C=C2[N+](=O)[O-])cc1` (stereo not drawn) has an IC50 of 164 µg/mL (Leishmania tropica; parasite growth; THP-1; 72 h, intracellular, amastigote).
The pEC50 of `CCOC(=O)C1=C(CN2CCN(Cc3cccc(B(O)O)c3)CC2)NC(c2nccs2)=NC1c1ccc(F)cc1Br` (stereo not drawn) is reported as 5.90 (Hepatitis B virus; viral replication, inhibitor, qPCR; HepDES19; 72 h).
With `O=[N+]([O-])C1=Cc2ccccc2OC1c1ccccc1Br` (stereo not drawn) the IC50 was 154 µg/mL (Leishmania tropica; parasite growth; THP-1; 72 h, intracellular, amastigote).
The pEC50 of `CCOC(=O)C1=C(CN2CCCC2C(=O)Nc2cccc(B3OC(C)(C)C(C)(C)O3)c2)NC(c2nccs2)=NC1c1ccc(F)cc1Br` (stereo not drawn) is reported as 6.43 (Hepatitis B virus; viral replication, inhibitor, qPCR; HepDES19; 72 h).
`C[C@@H]1[C@H](O)[C@@H](C)/C=C/C=C/C=C/C=C/C=C/C=C/C=C/[C@H](O[C@@H]2O[C@H](C)[C@@H](O)[C@H](N)[C@@H]2O)C[C@@H]2O[C@](O)(C[C@@H](O)C[C@@H](O)[C@H](O)CC[C@@H](O)C[C@@H](O)CC(=O)O[C@H]1C)C[C@H](O)[C@H]2C(=O)O` gave an MIC of 0.25 µg/mL (≈ 0.271 µM) (Saccharomyces cerevisiae; microbial growth, broth dilution; BY4742; 48 h).
`O=[N+]([O-])C1=Cc2ccccc2OC1c1ccccc1OCc1ccccc1Cl` (stereo not drawn) has an IC50 of 171 µg/mL (Leishmania tropica; parasite growth; THP-1; 72 h, intracellular, amastigote).
`CC(=O)N1CCN(c2ccc(OCC3COC(Cn4ccnc4)(c4ccc(Cl)cc4Cl)O3)cc2)CC1` (stereo not drawn) has an MIC of 1.95 µg/mL (≈ 3.67 µM) (Saccharomyces cerevisiae; microbial growth, broth dilution; ATCC9763).
`CCOC(=O)C1=C(CN2CCC[C@@H]2C(=O)Nc2cccc(B(O)O)c2)NC(c2nccs2)=N[C@@H]1c1ccc(F)cc1Br` has a pEC50 of 5.59 (Hepatitis B virus; viral replication, inhibitor, qPCR; HepDES19; 72 h).
`Cc1ccc(-c2cc(-c3ccc(OCc4ccccc4)cc3)nc3c(N=Nc4ccc(F)cc4)c(N)nn23)cc1` has an MFC of 125 µg/mL (≈ 236 µM) (Saccharomyces cerevisiae; microbial killing, broth dilution; ATCC9763).
`CNC(=S)NN=Cc1ccc(OC)c(OC)c1` has a pIC50 of 3.34 (Leishmania tropica; parasite growth; J774.A1; 72 h, intracellular, amastigote).
`Cc1ccc(N=Nc2c(N)nn3c(-c4ccc(Cl)cc4Cl)cc(-c4ccc(OCc5ccccc5)cc4)nc23)cc1` has an MIC of 31.3 µg/mL (≈ 54 µM) (Saccharomyces cerevisiae; microbial growth, broth dilution; ATCC9763).
With `COc1ccc(C=NNC(=S)Nc2cccnc2)cc1OC` the pIC50 was < 3.00 (Leishmania tropica; parasite growth; J774.A1; 72 h, intracellular, amastigote).
`OC(Cn1cncn1)(Cn1cncn1)c1ccc(F)cc1F` gave an MIC of 8 µg/mL (≈ 26.1 µM) (Saccharomyces cerevisiae; microbial growth, broth dilution; BY4742; 48 h).
`Cc1ccc(N=Nc2c(N)nn3c(-c4ccc(C)cc4)cc(-c4ccc(OCc5ccccc5)cc4)nc23)cc1` has an MFC of 250 µg/mL (≈ 477 µM) (Saccharomyces cerevisiae; microbial killing, broth dilution; ATCC9763).
With `S=C(NN=Cc1ccc(Br)cc1)Nc1cccnc1` the pIC50 was 3.26 (Leishmania tropica; parasite growth, MTT; 72 h, promastigote).
For `Nc1nn2c(-c3ccco3)cc(-c3ccc(OCc4ccccc4)cc3)nc2c1N=Nc1ccc(F)cc1`, the MFC was 62.5 µg/mL (≈ 124 µM) (Saccharomyces cerevisiae; microbial killing, broth dilution; ATCC9763).
`COc1ccc(C=NNC(=S)Nc2cccnc2)cc1` gave a pIC50 of 3.19 (Leishmania tropica; parasite growth, MTT; 72 h, promastigote).
